Measured values taken from ChEMBL document CHEMBL1165950, “Design and synthesis of new potent anticancer pyrazoles with high FLT3 kinase inhibitory selectivity” (Bioorg Med Chem, 2010).

How the values were obtained:
Type in all cases: functional
T47D = experiment: Cytotoxicity against human T47D cells assessed as cell growth at 0.01 uM after 48 hrs by sulforhodamine B assay; conditions: read-out: Activity
SF-539 = experiment: Cytotoxicity against human SF539 cells assessed as cell growth at 0.01 uM after 48 hrs by sulforhodamine B assay; conditions: SF-539, 48 h, read-out: Activity
LOX IMVI = experiment: Growth inhibition of human LOXIMVI cells after 48 hrs by sulforhodamine B assay; conditions: for CC50: read-out: LC50 (the source's name)
In short: (§1)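 NCI 60-cell screen, five-dose mode. Cells grown in RPMI 1640 with 5% FBS and 2 mM L-glutamine and plated at 5000-40,000 cells/well according to doubling time. After 24 h preincubation, a Tz plate was TCA-fixed. Five concentrations (10-fold or 1/2 log dilutions) were applied for 48 h at 37 °C. SRB staining read at 515 nm. IC50 taken from [(Ti-Tz)/(C-Tz)]×100 = 50.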

K562 = experiment: Cytotoxicity against human K562 cells assessed as cell growth at 1 uM after 48 hrs by sulforhodamine B assay; conditions: K562, 48 h, read-out: Activity
HL-60(TB) [1] = experiment: Cytotoxicity against human HL-60(TB) cells assessed as cell growth at 10 uM; conditions: read-out: Activity
In short: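 NCI 60-cell panel screen at a single concentration of 10 µM. Cells are grown in RPMI 1640 with 5% FBS and 2 mM L-glutamine and read by SRB protein staining at 515 nm. Percent growth is measured relative to time-zero and untreated controls; inhibition % is 100 minus growth %.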

COLO 205 = experiment: Growth inhibition of human COLO205 cells after 48 hrs by sulforhodamine B assay; conditions: COLO 205, 48 h; for CC50: read-out: LC50 (the source's name)
In short: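 NCI five-dose SRB assay in RPMI 1640 with 5% FBS and 2 mM L-glutamine. Cells were preincubated 24 h, then exposed 48 h at 37 °C to five concentrations (10-fold or half-log serial dilutions from DMSO stocks). TCA fixation, SRB staining, and absorbance at 515 nm followed. IC50 was taken where [(Ti−Tz)/(C−Tz)]×100 = 50, with Tz as time-zero cell density.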

MOLT-4 = experiment: Cytotoxicity against human MOLT4 cells assessed as cell growth at 0.01 uM after 48 hrs by sulforhodamine B assay; conditions: MOLT-4, 48 h, read-out: Activity
NCI/ADR-RES = experiment: Cytotoxicity against human NCI/ADR-RES cells assessed as cell growth at 10 uM after 48 hrs by sulforhodamine B assay; conditions: read-out: Activity
SF-295 = experiment: Cytotoxicity against human SF295 cells assessed as cell growth at 10 uM; conditions: read-out: Activity
In short: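 NCI-60 screen: cells grown in RPMI 1640 with 5% FBS and 2 mM L-glutamine, plated at 5000–40,000 cells/well according to doubling time, and preincubated 24 h at 37 °C, 5% CO2. The single 10 µM dose (DMSO stock) was added, then incubated 48 h. Cells were TCA-fixed and stained with 0.4% SRB, read at 515 nm, and growth % calculated against time-zero and control plates.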

SW-620 = experiment: Growth inhibition of human SW620 cells after 48 hrs by sulforhodamine B assay; conditions: SW-620, 48 h; for CC50: read-out: LC50 (the source's name); in short: as §1
SNB-19 = experiment: Cytotoxicity against human SNB19 cells assessed as cell growth at 0.001 uM after 48 hrs by sulforhodamine B assay; conditions: SNB-19, 48 h, read-out: Activity
UACC-62 = experiment: Cytotoxicity against human UACC62 cells assessed as cell growth at 1 uM after 48 hrs by sulforhodamine B assay; conditions: UACC-62, 48 h, read-out: Activity
SNB-75 = experiment: Cytotoxicity against human SNB75 cells assessed as cell growth at 1 uM after 48 hrs by sulforhodamine B assay; conditions: SNB-75, 48 h, read-out: Activity
NCI-H460 [2] = experiment: Cytotoxicity against human NCI-H460 cells assessed as cell growth at 10 uM after 48 hrs by sulforhodamine B assay; conditions: NCI-H460, 48 h, read-out: Activity
MDA-MB-231 = experiment: Cytotoxicity against human MDA-MB-231 cells assessed as cell growth at 0.001 uM after 48 hrs by sulforhodamine B assay; conditions: MDA-MB-231, 48 h, read-out: Activity
NCI-H322M = experiment: Cytotoxicity against human NCI-H322M cells assessed as cell growth at 0.01 uM after 48 hrs by sulforhodamine B assay; conditions: read-out: Activity
HL-60(TB) [3] = experiment: Growth inhibition of human HL-60(TB) cells after 48 hrs by sulforhodamine B assay; conditions: HL-60, 48 h
In short: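 NCI 60-cell SRB screen. Cells in RPMI 1640 with 5% FBS and 2 mM L-glutamine are preincubated 24 h, then exposed to five concentrations (10-fold or 1/2-log dilutions from DMSO stock) for 48 h at 37 °C. Suspension cells are fixed with 80% TCA (final 16%), and A515 is read. IC50 is taken as the concentration where [(Ti−Tz)/(C−Tz)]×100 = 50, i.e. 50% reduction in net protein increase.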

HOP-92 = experiment: Growth inhibition of human HOP92 cells after 48 hrs by sulforhodamine B assay; conditions: HOP-92, 48 h; for CC50: read-out: LC50 (the source's name); in short: as §1
SK-OV-3 = experiment: Cytotoxicity against human SKOV3 cells assessed as cell growth at 0.001 uM after 48 hrs by sulforhodamine B assay; conditions: SK-OV-3, 48 h, read-out: Activity
NCI-H460 [4] = experiment: Cytotoxicity against human NCI-H460 cells assessed as cell growth at 0.01 uM after 48 hrs by sulforhodamine B assay; conditions: NCI-H460, 48 h, read-out: Activity
[5] = Cytotoxicity against human RPMI8266 cells assessed as cell growth at 0.01 uM after 48 hrs by sulforhodamine B assay; conditions: read-out: Activity
PC-3 = experiment: Growth inhibition of human PC3 cells after 48 hrs by sulforhodamine B assay; conditions: PC-3, 48 h; in short: as §1
UACC-257 = experiment: Cytotoxicity against human UACC257 cells assessed as cell growth at 0.01 uM after 48 hrs by sulforhodamine B assay; conditions: UACC-257, 48 h, read-out: Activity
EKVX = experiment: Cytotoxicity against human EKVX cells assessed as cell growth at 10 uM after 48 hrs by sulforhodamine B assay; conditions: read-out: Activity
OVCAR-4 = experiment: Cytotoxicity against human OVCAR4 cells assessed as cell growth at 1 uM after 48 hrs by sulforhodamine B assay; conditions: OVCAR-4, 48 h, read-out: Activity

Structure (SMILES) | growth at 0.01 µM (T47D) [%] | growth at 0.01 µM (SF-539) [%] | GI50 (LOX IMVI) [µM] | TGI (LOX IMVI) [µM] | CC50 (LOX IMVI) [µM] | growth at 1 µM (K562) [%] | growth at 10 µM (HL-60(TB) [1]) [%] | GI50 (COLO 205) [µM] | TGI (COLO 205) [µM] | CC50 (COLO 205) [µM] | growth at 0.01 µM (MOLT-4) [%] | growth at 10 µM (NCI/ADR-RES) [%] | growth at 10 µM (SF-295) [%] | GI50 (SW-620) [µM] | TGI (SW-620) [µM] | CC50 (SW-620) [µM] | growth at 0.001 µM (SNB-19) [%] | growth at 1 µM (UACC-62) [%] | growth at 1 µM (SNB-75) [%] | growth at 10 µM (NCI-H460 [2]) [%] | other results
COc1cc(C)cc(-c2c(-c3ccnc(-c4ccc(N(C)C)cc4)c3)cnn2CC#N)c1 | 36 | 79 | 0.0668 | > 100 | > 100 | -5 | -5.87 | 0.22 | > 100 | > 100 | 81 | 3 | 4.06 | 0.0394 | > 100 | > 100 | 90 | 18 | 10 | -55 | growth at 0.001 µM (MDA-MB-231): 101%; growth at 0.01 µM (NCI-H322M): 83%; GI50 (HL-60(TB) [3]): 0.105 µM; LC50 (HL-60(TB) [3]): > 100 µM; TGI (HL-60(TB) [3]): 0.465 µM; GI50 (HOP-92): < 0.01 µM; TGI (HOP-92): 0.0553 µM; CC50 (HOP-92): > 100 µM; growth at 0.001 µM (SK-OV-3): 102%; growth at 0.01 µM (NCI-H460 [4]): 35%; growth at 0.01 µM [5]: 78%; GI50 (PC-3): 0.0523 µM; LC50 (concentration giving 50% net cell kill) (PC-3): > 100 µM; TGI (PC-3): > 100 µM; growth at 0.01 µM (UACC-257): 38%; growth at 10 µM (EKVX): 2%; growth at 1 µM (OVCAR-4): 31%
COc1cc(C)cc(-c2nn(CC#N)cc2-c2ccc(-c3cccc(C(C)=O)c3)nc2)c1 | 93 | 89 | 3.52 | > 100 | > 100 | 5 | 8.33 | 1.85 | 4.13 | 9.2 | 100 | -14 | 16.9 | 1.3 | 19.3 | > 100 | 101 | 38 | -20 | -81 | growth at 0.001 µM (MDA-MB-231): 102%; growth at 0.01 µM (NCI-H322M): 91%; GI50 (HL-60(TB) [3]): 1.78 µM; LC50 (HL-60(TB) [3]): > 100 µM; TGI (HL-60(TB) [3]): 15.1 µM; GI50 (HOP-92): 2.63 µM; TGI (HOP-92): 9.09 µM; CC50 (HOP-92): > 100 µM; growth at 0.001 µM (SK-OV-3): 86%; growth at 0.01 µM (NCI-H460 [4]): 104%; growth at 0.01 µM [5]: 93%; GI50 (PC-3): 3.45 µM; LC50 (concentration giving 50% net cell kill) (PC-3): > 100 µM; TGI (PC-3): > 100 µM; growth at 0.01 µM (UACC-257): 85%; growth at 10 µM (EKVX): -10%; growth at 1 µM (OVCAR-4): 19%
COc1cc(C)cc(-c2c(-c3ccnc(-c4ccc(C(C)=O)cc4)c3)cnn2CC#N)c1 | 92 | 98 | 3.39 | > 100 | > 100 | 4 | 57 | 1.95 | 3.7 | 7.02 | 99 | 11 | 93.2 | 2.27 | > 100 | > 100 | 102 | 25 | -5 | 2 | growth at 0.001 µM (MDA-MB-231): 99%; growth at 0.01 µM (NCI-H322M): 95%; GI50 (HL-60(TB) [3]): 2.26 µM; LC50 (HL-60(TB) [3]): > 100 µM; TGI (HL-60(TB) [3]): 6.5 µM; GI50 (HOP-92): 1.46 µM; TGI (HOP-92): 7.56 µM; CC50 (HOP-92): > 100 µM; growth at 0.001 µM (SK-OV-3): 86%; growth at 0.01 µM (NCI-H460 [4]): 98%; growth at 0.01 µM [5]: 94%; GI50 (PC-3): 3.59 µM; LC50 (concentration giving 50% net cell kill) (PC-3): > 100 µM; TGI (PC-3): > 100 µM; growth at 0.01 µM (UACC-257): 81%; growth at 10 µM (EKVX): 46%; growth at 1 µM (OVCAR-4): 27%
Cc1cc(O)cc(-c2nn(CC#N)cc2-c2ccnc(-c3ccc(N(C)C)cc3)c2)c1 | 90 | 92 | 5.13 | 17.8 | 47.7 | 7 | 7.44 | 1.95 | 4.13 | 87.8 | 96 | -4 | 56.9 | 2.83 | 17.5 | > 100 | 96 | 10 | -22 | -59 | growth at 0.001 µM (MDA-MB-231): 99%; growth at 0.01 µM (NCI-H322M): 92%; GI50 (HL-60(TB) [3]): 3.14 µM; LC50 (HL-60(TB) [3]): > 100 µM; TGI (HL-60(TB) [3]): 12.9 µM; GI50 (HOP-92): 3.03 µM; TGI (HOP-92): 46.8 µM; CC50 (HOP-92): > 100 µM; growth at 0.001 µM (SK-OV-3): 92%; growth at 0.01 µM (NCI-H460 [4]): 102%; growth at 0.01 µM [5]: 99%; GI50 (PC-3): 3.77 µM; LC50 (concentration giving 50% net cell kill) (PC-3): > 100 µM; TGI (PC-3): 47.2 µM; growth at 0.01 µM (UACC-257): 81%; growth at 10 µM (EKVX): -1%; growth at 1 µM (OVCAR-4): 27%
COc1cc(C)cc(-c2nn(CC#N)cc2-c2ccnc(-c3ccc(N(C)C)cc3)c2)c1 | 104 | 107 | 0.681 | 14.8 | > 100 | 4 | 1.48 | 0.32 | 7.69 | 3.91 | 93 | -10 | -8.52 | 0.332 | > 100 | > 100 | 102 | 12 | -12 | -51 | growth at 0.001 µM (MDA-MB-231): 97%; growth at 0.01 µM (NCI-H322M): 108%; GI50 (HL-60(TB) [3]): 0.293 µM; LC50 (HL-60(TB) [3]): > 100 µM; TGI (HL-60(TB) [3]): 0.923 µM; GI50 (HOP-92): 0.557 µM; TGI (HOP-92): 26.6 µM; CC50 (HOP-92): > 100 µM; growth at 0.001 µM (SK-OV-3): 105%; growth at 0.01 µM (NCI-H460 [4]): 106%; growth at 0.01 µM [5]: 110%; GI50 (PC-3): 0.363 µM; LC50 (concentration giving 50% net cell kill) (PC-3): > 100 µM; TGI (PC-3): > 100 µM; growth at 0.01 µM (UACC-257): 91%; growth at 10 µM (EKVX): 23%; growth at 1 µM (OVCAR-4): 21%
